Assay results from ChEMBL document CHEMBL2311502, “Discovery of novel and ligand-efficient inhibitors of Plasmodium falciparum and Plasmodium vivax N-myristoyltransferase” (J Med Chem, 2013).
The source made the active and inactive calls. The calls are words filed in the database; no cut-off is given here.

How the values were obtained:
[1] = molecular target: T1, Glycylpeptide N-tetradecanoyltransferase (Plasmodium falciparum (isolate 3D7), UniProt Q8ILW6); test: Binding affinity to Plasmodium falciparum NMT using GSNKSKPKDASQRRR-NH2 as substrate after 10 to 20 mins by CPM fluorescence assay
T1 sequence (Q8ILW6 whole entry): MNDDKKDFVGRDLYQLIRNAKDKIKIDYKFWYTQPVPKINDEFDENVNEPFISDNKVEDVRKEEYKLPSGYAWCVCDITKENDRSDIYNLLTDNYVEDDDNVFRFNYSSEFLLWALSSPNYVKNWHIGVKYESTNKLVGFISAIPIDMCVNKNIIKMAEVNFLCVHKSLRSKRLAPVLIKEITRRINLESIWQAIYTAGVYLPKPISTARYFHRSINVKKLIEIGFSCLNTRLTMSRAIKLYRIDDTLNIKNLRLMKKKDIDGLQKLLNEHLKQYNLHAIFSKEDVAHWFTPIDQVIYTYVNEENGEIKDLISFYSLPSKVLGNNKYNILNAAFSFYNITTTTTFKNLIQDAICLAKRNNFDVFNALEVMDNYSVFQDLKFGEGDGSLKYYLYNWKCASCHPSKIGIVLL
In short: (§1)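 Ki derived from enzyme IC50 by the Cheng–Prusoff equation, which corrects for the differing Michaelis constants of each NMT. Each IC50 is the mean of two or more determinations.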

[2] = Binding affinity to recombinant Plasmodium vivax NMT using GSNKSKPKDASQRRR-NH2 as substrate after 10 to 20 mins by CPM fluorescence assay; in short: as §1
[3] = molecular target: T2, Glycylpeptide N-tetradecanoyltransferase 1 (Homo sapiens, UniProt P30419); test: Binding affinity to human NMT1 after 10 to 20 mins by CPM fluorescence assay; in short: as §1
T2 sequence (P30419 whole entry): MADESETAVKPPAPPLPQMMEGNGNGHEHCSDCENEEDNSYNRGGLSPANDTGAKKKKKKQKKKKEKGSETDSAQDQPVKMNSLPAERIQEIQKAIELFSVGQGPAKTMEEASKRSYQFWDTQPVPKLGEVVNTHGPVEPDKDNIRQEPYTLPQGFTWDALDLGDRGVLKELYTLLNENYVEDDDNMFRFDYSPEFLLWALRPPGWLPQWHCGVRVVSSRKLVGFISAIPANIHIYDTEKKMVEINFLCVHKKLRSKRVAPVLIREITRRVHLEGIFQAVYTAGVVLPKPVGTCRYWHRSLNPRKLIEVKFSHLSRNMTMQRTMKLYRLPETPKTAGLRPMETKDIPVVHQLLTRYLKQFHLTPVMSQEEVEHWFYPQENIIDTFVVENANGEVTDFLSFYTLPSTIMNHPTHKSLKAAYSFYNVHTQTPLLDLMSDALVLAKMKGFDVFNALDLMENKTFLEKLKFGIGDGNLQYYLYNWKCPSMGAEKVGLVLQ

[4] = molecular target: Glycylpeptide N-tetradecanoyltransferase 1 (Homo sapiens) (UniProt P30419); test: Inhibition of human NMT1
Plasmodium falciparum = test: Antiplasmodium activity against Chloroquine-sensitive later trophozoite form of Plasmodium falciparum 3D7 assessed as parasite growth inhibition after 48 hrs by FACS flow cytometric analysis; assay type: functional, organism-based; conditions: 3D7, 48 h

SMILES | Ki [1] [µM] | Ki [3] [µM] | inhibition activity call (active/not active) [4] | Ki [2] [µM] | EC50 (Plasmodium falciparum) [µM]
COc1cccc(CNC(=O)c2sc3ccccc3c2OC2CCNCC2)c1 | > 100 | > 100 | inactive | 2.7 | 
CCOC(=O)c1sc2ccccc2c1OC1CCNCC1 | 1.3 | > 100 | inactive | 1.32 | 14.6
O=C(NCc1ccccc1)c1sc2ccccc2c1OC1CCNCC1 | 10.7 | 4.76 | Active | 1.32 | 8.1
COc1cccc(COC(=O)c2sc3ccccc3c2OC2CCNCC2)c1 | 0.83 |  | Active |  | 2
O=C(OCc1ccccc1)c1sc2ccccc2c1OC1CCNCC1 | 3.37 | 4.41 | Active | 2.16 | 4.2

More lines, in order of falling Ki [1], values ahead:

Ki [1] [µM] | Ki [3] [µM] | inhibition activity call (active/not active) [4] | SMILES | Ki [2] [µM] | EC50 (Plasmodium falciparum) [µM]
13.6 | > 100 | inactive | CCOC(=O)c1oc2cccc(OC3CCNCC3)c2c1C | 14.9 | 
4.47 | > 100 | inactive | CCOC(=O)c1oc2ccccc2c1OC1CCNCC1 | 1.74 | 61.4
